ChEMBL document CHEMBL3352380, “Development of benzo[d]oxazol-2(3H)-ones derivatives as novel inhibitors of Mycobacterium tuberculosis InhA” (Bioorg Med Chem, 2014)
Converted amounts (≈) assume the structure as drawn.

Test system: Mycobacterium tuberculosis
Experiment: Antimicrobial activity against extensively drug-resistant Mycobacterium tuberculosis XDR-TB after 28 days by two-fold agar dilution method
Assay type: functional
Settings: 672 h
Outline: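 Two-fold serial dilutions in Middlebrook 7H11 agar with OADC supplement, final 50 to 0.78 µg/mL. Inoculum from fresh 7H11/OADC slants, adjusted to 1 mg/mL wet weight in 0.05% Tween 80 saline and diluted 10^-2 (~10^7 cfu/mL), spotted onto drug-containing agar tubes. Incubated at 37 °C; MIC is the lowest concentration inhibiting growth, read at 28 days.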

CO[C@H]1/C=C/O[C@@]2(C)Oc3c(C)c(O)c4c(O)c(c(/C=N/N5CCN(C)CC5)c(O)c4c3C2=O)NC(=O)/C(C)=C\C=C\[C@H](C)[C@H](O)[C@@H](C)[C@@H](O)[C@@H](C)[C@H](OC(C)=O)[C@@H]1C [RIFAMPIN]
MIC: 30.4 µM (≈ 25 µg/mL)

O=C(Cn1c(=O)oc2cc([N+](=O)[O-])ccc21)Nc1nc2ccc([N+](=O)[O-])cc2s1
MIC: 15 µM (≈ 6.25 µg/mL)

O=C(Cn1c(=O)oc2cc([N+](=O)[O-])ccc21)NCc1cccs1
MIC: 18.8 µM (≈ 6.25 µg/mL)

O=C(Cn1c(=O)oc2ccccc21)NCc1cccs1
MIC: 21.7 µM (≈ 6.25 µg/mL)

NNC(=O)c1ccncc1 [ISONIAZID]
MIC: 45.6 µM (≈ 6.25 µg/mL)

O=C(Cn1c(=O)oc2ccccc21)Nc1nc2ccccc2s1
MIC: 38.4 µM (≈ 12.5 µg/mL)

O=C(Cn1c(=O)oc2ccccc21)NCc1ccco1
MIC: 11.5 µM (≈ 3.12 µg/mL)

O=C(Cn1c(=O)oc2cc([N+](=O)[O-])ccc21)Nc1ncc([N+](=O)[O-])s1
MIC: 17.1 µM (≈ 6.25 µg/mL)

CC[C@@H](CO)NCCN[C@@H](CC)CO [ETHAMBUTOL]
MIC: 24.5 µM (≈ 5 µg/mL)

O=C(Cn1c(=O)oc2cc(Cl)ccc21)Nc1ncc([N+](=O)[O-])s1
MIC: 17.6 µM (≈ 6.25 µg/mL)

O=C(Cn1c(=O)oc2cc(Cl)ccc21)Nc1nc2ccccc2s1
MIC: 34.7 µM (≈ 12.5 µg/mL)
